Screening data as filed in PubChem BioAssay.
A selection: hits, their analogues and other compounds. The true share with any hit is near 11%.
M1 agonist: agonists of M1 muscarinic receptor. B-score at 10 µM. AID 626. 64,000 tested, 3% active. CHO-M1 cells, Fluo-4 calcium fluorescence, agonist mode; hits give high values;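 active = fluorescence rise, raw or as B-score row- and column-corrected plate score, outside the 99.7% band of its plate's samples, either direction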
M1 antag: blocks the rat M1 muscarinic receptor response to acetylcholine; CHO-M1 cells, Fluo-4 calcium, ACh EC80 antagonist mode; hits give low values; B-score at 10 µM; 64,000 tested, 3.4% active; AID 628;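 active = calcium fluorescence response, raw or row-and-column corrected B-score, differing from the plate sample mean either way at a set confidence level, mostly lower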
S1P1 ag-PAM: agonists and agonism potentiators of human S1P1 receptor | P21453 | S1P1 CRE-bla cells, forskolin, beta-lactamase FRET, potentiator mode; S1P1 agonist co-added at EC20, 2 nM; 100% = saturating reference agonist, 0% = basal | activation, % at 9.5 µM | 56,000 tested, 0.57% active | AID 449;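 active = activation above a cutoff set at the mean activation of all tested compounds plus 3 SD, cut at about 54% in these data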;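 also: forskolin at 4 µM as EC80 and the EC20 agonist is SEW2871; 100% = SEW2871 at its EC100 plus forskolin at EC80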
Target sequence (P21453 whole entry, looked up): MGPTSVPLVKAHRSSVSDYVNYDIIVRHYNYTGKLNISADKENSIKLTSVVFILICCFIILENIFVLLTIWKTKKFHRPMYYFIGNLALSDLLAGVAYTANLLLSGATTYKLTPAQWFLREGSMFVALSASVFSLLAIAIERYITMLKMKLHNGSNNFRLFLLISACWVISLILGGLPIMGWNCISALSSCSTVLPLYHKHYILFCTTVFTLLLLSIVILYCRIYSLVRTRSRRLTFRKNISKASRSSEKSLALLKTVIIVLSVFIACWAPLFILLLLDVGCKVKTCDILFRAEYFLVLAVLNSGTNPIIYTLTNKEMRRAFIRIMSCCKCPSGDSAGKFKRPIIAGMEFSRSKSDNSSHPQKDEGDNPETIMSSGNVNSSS
S1P3 ag: activates the human S1P3 receptor; S1P3 NFAT-BLA reporter cells, agonism, FRET ratio; relative to 1 µM S1P, basal subtracted; activation, % at 4.5 µM; 60,000 tested, 0.1% active;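 active = activation above the screen-wide mean plus 3 SD, cut at about 4.5% in these data, passing the limit was not always enough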
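Material: Human S1P3 NFAT-BLA reporter CHO cells | Incubation: Overnight plating, 4 h compound 37 °C, 2 h substrate RT | Signal: FRET β-lactamase substrate fluorescence, excitation 405 nm, 460/535 nm emission ratio, background-subtracted | Compound: 4.5 µM final, single dose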
D1 mod: D1 dopamine receptor (human) allosteric modulation; P21728; HEK293 D1, CRE-luciferase, dopamine EC30 potentiation; actives deviate in either direction; B-score at 10 µM; 58,000 tested, 5.9% active; AID 641;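 active = luminescence count or its row- and column-corrected plate score outside the 99.7% band of the plate's sample wells, on either side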
M1 antag confirm: confirmation of rat M1 muscarinic receptor antagonists; CHO-M1 cells, Fluo-4 calcium, ACh EC80 antagonism; hits give low values; shares compounds with M1 antag; 1,700 tested, 43% active; calcium response (max-min fluorescence) at 10 µM; AID 677;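 active = calcium response below the same-plate mean of wells given acetylcholine alone at its 80%-effect dose, minus 3 SD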;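 also: raw fluorescence intensity difference in arbitrary instrument units and not normalized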
mGluR4 antag: acts on human mGluR4 in M1 antagonist selectivity test; shares compounds with M1 antag; CHO-mGluR4 calcium flux, Fluo-4 fluorescence, glutamate EC80; hits give low values; fluorescence response (max-min) at 10 µM; 1,700 tested, 0.9% active; AID 678;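 active = fluorescence response below the plate's average for near-maximal glutamate wells, less 3 SD of those wells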;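 also: raw unnormalized fluorescence span taken in the window right after glutamate addition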
* = called active by the depositor; . = no result given.

SMILES | M1 agonist | M1 antag | S1P1 ag-PAM | S1P3 ag | D1 mod | M1 antag confirm | mGluR4 antag
O=c1oc2c(CN3CCOCC3)c(O)ccc2c2c1CCC2 | -0.095 | 0.05 | 1 | -2 | -0.42 | . | .
CCOC(=O)CSc1nnc(C)n1N | 0.9 | 0.59 | -2 | -1 | -0.72 | . | .
O=C(c1c(F)c(F)c(F)c(F)c1F)N1CCN(c2cccc(C(F)(F)F)c2)CC1 | 0.0063 | -1.4 | -12 | -1 | 1.8 | . | .
Cc1nnc(SCCn2c(N3CCN(Cc4ccccc4)CC3)nc3c2c(=O)[nH]c(=O)n3C)s1 | -1.3 | -4.1* | -12 | 0 | 1.3 | 588 | 246
COc1ccc(NC(=O)CN2C(=O)CC(C)(C)S(=O)(=O)c3ccccc32)cc1 | -0.82 | 0.52 | -3 | -1 | -0.056 | . | .
CN1CCCN=C1COC(=O)C(O)(c1ccccc1)C1CCCCC1 (centres undefined) | 0.51 | -16* | 4 | -3 | -0.087 | 26* | 247
CCOc1ccccc1C1NC(=O)NC(C)=C1C(=O)OC1CCCC1C (centres undefined) | -0.063 | -0.55 | -22 | 0 | -0.66 | . | .
Cc1ccc(C(c2nnnn2C(C)(C)C)N(Cc2ccco2)Cc2cccs2)cc1 (centres undefined) | 6.5 | 0.19 | -14 | -2 | -2.2 | . | .
CCCCOc1ccc(OCCCC)c2c1NC1(N2)C(=O)N(C(C)=O)c2ccccc21 | 0.068 | -0.37 | -7 | -1 | -0.84 | . | .
CC(C)(C)NC(=O)C1CCCN(S(=O)(=O)c2cccc3cccnc23)C1 (centres undefined) | -0.45 | 1.5 | -8 | -1 | 0.33 | . | .
Cc1cc(N2CCC(N(C)C3CCCC3)CC2)nc2cc(O)ccc12 | -0.48 | -0.69* | 0 | 0 | . | 579* | 187
O=C(CCS(=O)(=O)c1cccc2nonc12)N1CCN(c2ccc(F)cc2)CC1 | 0.04 | -6.9* | . | . | -0.11 | 622 | 303
C=CCOC(=O)C1CC=CCC1C(=O)Oc1ccc(F)cc1F (centres undefined) | -0.28 | -0.14 | -4 | 0 | -0.49 | . | .
CCC1(C)Cc2c(sc3c2c(=O)n(C)c2nnc(SCCc4ccccc4)n32)CO1 (centres undefined) | -1 | -3.1* | -20 | -1 | 0.21 | 489* | 244
CCc1nc(Nc2ccncc2)c2oc3ccccc3c2n1 | -0.59 | -2.4* | 6 | -1 | -0.00093 | 441* | 242
CSc1nc2ccc(S(=O)(=O)N3CCOCC3)cc2s1 | -0.48 | -4.7* | 1 | -1 | 0.22 | 298* | 167
CCN(Cc1ccncc1)S(=O)(=O)c1ccc(C(C)=O)cc1 | -0.11 | -0.52 | 24 | 0 | -0.93 | . | .
O=S(=O)(c1ccccc1)N1CCN(C2CCN(Cc3ccccc3)CC2)CC1 | 0.45 | -7.5* | . | -1 | -2.4 | 244* | 172
O=c1c2ccccc2nnn1CSc1nnc(-c2cccc(S(=O)(=O)N3CCCCC3)c2)o1 | 1.7 | -4.2* | . | . | 2.8 | 366* | 238
Cc1ccc(-c2cc(C(=O)NCc3ccc4c(c3)OCO4)[nH]n2)c(O)c1C | 0.36 | -1.6* | -9 | -1 | -0.049 | 653 | 195
Cc1ccc(NC2=NCC(=O)N2Cc2ccc3c(c2)OCO3)cc1 | -0.0004 | 0.2 | 0 | 0 | . | . | .
CCOc1ccc(N=CC2=C(O)CC(C)(C)CC2=O)cc1 | -0.22 | 0.13 | 23 | -1 | 0.85 | . | .
CC(=O)c1cccc(S(=O)(=O)NCC(c2ccco2)N2CCCCC2)c1 (centres undefined) | 0.17 | -0.0048 | 14 | 0 | -0.48 | . | .
CCN(CC)CCn1c(OC)cc(=O)[nH]c1=O | -0.051 | -2.4* | -12 | -1 | -1.3 | 670 | 208
CC(=O)c1ccccc1Oc1nc(CN2CCOCC2)nc2scc(-c3cccs3)c12 | 0.18 | -2.3* | 16 | 1 | 0.02 | 478* | 183
CC(=O)Nc1ccc(C(=O)CSc2nnc3scc(-c4ccccc4)n23)cc1 | 0.1 | 0.97 | -24 | -1 | 1.1 | . | .
Cc1ccc(C)c(OCCCN2CCCC2)c1 | -1.8 | -3* | 5 | -1 | -3.9 | 511* | 265
Cc1nc(NC2=NCN(CC3CCCO3)CN2)nc2ccccc12 (centres undefined) | -0.2 | -8.9* | 3 | 0 | -0.07 | 108* | 209
Cc1ccc2c(c1)C(C)(C)[C@]1(C)NC(=O)CCN21 | -0.16 | -0.029 | -12 | 0 | -0.82 | . | .
